The target in assay [1] is Gamma-secretase. The assay is described as follows: Inhibition of gamma secretase in CHO cells expressing human APP after 24 hrs by ELISA. The format is cell-based. The essentials: (§1)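 CHO 7w cells stably expressing the 751-residue APP splice variant, grown to confluence in DMEM with 200 μg/mL G418. Compounds were added from DMSO stocks to a final 1% DMSO; vehicle-only wells served as controls. After 4 or 24 h, the medium was spun at 3000g for 5 min. Aβ40 and Aβ42 were measured by sandwich ELISA (capture 2G3/21F12, biotinylated 3D6 reporter, TMB read at 455 nm). Mean ± SD of three experiments.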
In general terms: In an ELISA, binding on a coated surface is turned into a signal by an enzyme label.

For assay [2], the target named is Gamma-secretase. The assay is described as follows: Inhibition of gamma secretase in CHO cells expressing human APP after 4 hrs by ELISA. It is filed as cell-based. The essentials: as §1
Assay [3] deals with Gamma-secretase. The assay is described as follows: Inhibition of gamma secretase isolated from HeLa cells by ELISA. It is filed as cell-free, Homo sapiens. A digest of the protocol: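 HeLa membranes were washed in 0.1 M Na2CO3, pH 11.3, then solubilized in 1% CHAPSO. The preparation (0.2 mg protein/mL) was incubated with compound or DMSO and the C100Flag substrate at 37 °C for 0 or 4 h. Reactions were stopped with 0.5% SDS and boiling for 5 min. Aβ x-40 and x-42 products were measured by sandwich ELISA (capture 2G3/21F12, biotinylated 266 reporter).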

The target in assay [4] is Gamma-secretase. The assay is described as follows: Inhibition of gamma secretase in CHO cells expressing human APP by ELISA. It is filed as cell-based. The essentials:
as §1

One may read the IC50 as the midpoint of a concentration-inhibition curve. A low value points to higher potency. `CC(C)C[C@@H](NC(=O)N(Cc1ccccc1)C[C@@H](O)[C@@H](Cc1ccccc1)NC(=O)OC(C)(C)C)C(=O)N[C@@H](C(=O)OC(C)(C)C)C(C)C`: the figures for the IC50 on Gamma-secretase [1] and against Gamma-secretase [2] were 6.2 µM and 3 µM, respectively.
As to `COC(=O)[C@H](NC(=O)[C@@H](CC(C)C)NC(=O)N(Cc1ccccc1)C[C@@H](O)[C@@H](Cc1ccccc1)NC(=O)OC(C)(C)C)C(C)C`, the IC50 is 17 µM against Gamma-secretase [1], 2 µM on Gamma-secretase [2], 0.1 µM against Gamma-secretase [3] and 2 µM against Gamma-secretase [4].
In the case of `CC(C)C[C@H](NC(=O)N(Cc1ccccc1)C[C@@H](O)[C@H](Cc1ccccc1)NC(=O)OC(C)(C)C)C(=O)N[C@H](CC(C)C)C(=O)OC(C)(C)C`, the IC50 against Gamma-secretase [1] stood at 5 µM; against Gamma-secretase [2] it was 0.4 µM.
For `COC(=O)[C@H](NC(=O)[C@H](CC(C)C)NC(=O)N(Cc1ccccc1)C[C@@H](O)[C@H](Cc1ccccc1)NC(=O)OC(C)(C)C)C(C)C`, the half-maximal inhibitory concentration (IC50) stood at 0.6 µM against Gamma-secretase [3] and 1 µM on Gamma-secretase [4].
Taken in the same sequence, the figures for `COC(=O)[C@H](NC(=O)[C@@H](CC(C)C)NC(=O)N(Cc1ccccc1)C[C@@H](O)[C@@H](Cc1ccccc1)NC(=O)[C@@H](Cc1ccccc1)NC(=O)OC(C)(C)C)C(C)C` were 2 µM and 8 µM.
Turning to `COC(=O)[C@@H](CC(C)C)NC(=O)[C@@H](CC(C)C)NC(=O)N(Cc1ccccc1)C[C@@H](O)[C@@H](Cc1ccccc1)NC(=O)OC(C)(C)C`, the concentration for half-maximal inhibition (IC50) on Gamma-secretase [1] was 9 µM; against Gamma-secretase [2], 3 µM; at Gamma-secretase [3], 0.2 µM; against Gamma-secretase [4], 3 µM.
Consider `COC(=O)[C@H](NC(=O)[C@H](NC(=O)N(Cc1ccccc1)C[C@@H](O)[C@@H](Cc1ccccc1)NC(=O)OC(C)(C)C)C(C)C)C(C)C`, for which the half-inhibitory concentration (IC50) came to 2 µM against Gamma-secretase [3] and 12 µM on Gamma-secretase [4].
In the case of `COC(=O)[C@H](NC(=O)[C@@H](CC(C)C)NC(=O)N(C)C[C@@H](O)[C@@H](Cc1ccccc1)NC(=O)OC(C)(C)C)C(C)C`, the IC50 on Gamma-secretase [3] is 7 µM; against Gamma-secretase [4] it was 12 µM.
With `COC(=O)[C@H](NC(=O)[C@@H](CC(C)C)NC(=O)N(Cc1ccccc1)C[C@@H](O)[C@H](Cc1ccccc1)NC(=O)OC(C)(C)C)C(C)C`, the half-inhibitory concentration (IC50) is 0.03 µM against Gamma-secretase [3] and 0.6 µM against Gamma-secretase [4].
The corresponding values for `COC(=O)[C@@H](CC(C)C)NC(=O)[C@@H](CC(C)C)NC(=O)N(Cc1ccccc1)C[C@H](O)[C@@H](Cc1ccccc1)NC(=O)OC(C)(C)C` are 2 µM and 8 µM.
Taken in the same sequence, the figures for `COC(=O)[C@@H](NC(=O)[C@@H](CC(C)C)NC(=O)N(Cc1ccccc1)C[C@@H](O)[C@@H](Cc1ccccc1)NC(=O)OC(C)(C)C)C(C)C` were 0.8 µM and 8 µM.
As for `CC(C)C[C@H](NC(=O)[C@@H](CC(C)C)NC(=O)N(Cc1ccccc1)C[C@@H](O)[C@@H](Cc1ccccc1)NC(=O)OC(C)(C)C)C(=O)OC(C)(C)C`, the IC50 came out at 7 µM against Gamma-secretase [1] and 0.6 µM at Gamma-secretase [2].
For `COC(=O)[C@H](NC(=O)[C@@H](CC(C)C)NC(=O)N(C[C@@H](O)[C@@H](Cc1ccccc1)NC(=O)OC(C)(C)C)C(C)C)C(C)C`, the IC50 on Gamma-secretase [3] was 4 µM; against Gamma-secretase [4] it was 8 µM.
Take `COC(=O)[C@@H](NC(=O)[C@H](CC(C)C)NC(=O)N(Cc1ccccc1)C[C@@H](O)[C@@H](Cc1ccccc1)NC(=O)OC(C)(C)C)C(C)C`: the 50% inhibitory concentration (IC50) stood at 0.01 µM at Gamma-secretase [3] and 0.4 µM against Gamma-secretase [4].
For `COC(=O)[C@H](CC(C)C)NC(=O)[C@H](CC(C)C)NC(=O)N(Cc1ccccc1)C[C@@H](O)[C@H](Cc1ccccc1)NC(=O)OC(C)(C)C`, the 50% inhibitory concentration (IC50) against Gamma-secretase [1] came out at 9.4 µM; at Gamma-secretase [2], 0.6 µM; on Gamma-secretase [3], 0.03 µM; on Gamma-secretase [4] it was 0.6 µM.
Turning to `COC(=O)[C@@H](CC(C)C)NC(=O)N(Cc1ccccc1)C[C@@H](O)[C@@H](Cc1ccccc1)NC(=O)OC(C)(C)C`, the 50% inhibitory concentration (IC50) was 6 µM against Gamma-secretase [3] and 15 µM against Gamma-secretase [4].
The corresponding values for `COC(=O)[C@H](NC(=O)[C@@H](CC(C)C)NC(=O)N(Cc1ccccc1)C[C@@H](O)[C@@H](Cc1ccccc1)NC(=O)[C@H](NC(=O)OC(C)(C)C)C(C)C)C(C)C` are 3 µM and 7 µM.
Regarding `COC(=O)[C@H](NC(=O)[C@@H](Cc1ccccc1)NC(=O)N(Cc1ccccc1)C[C@@H](O)[C@@H](Cc1ccccc1)NC(=O)OC(C)(C)C)C(C)C`, the IC50 against Gamma-secretase [3] turned out to be 9 µM; at Gamma-secretase [4] it was 24 µM.
For the compound `COC(=O)[C@H](NC(=O)[C@@H](CC(C)C)NC(=O)N(CC(C)C)C[C@@H](O)[C@@H](Cc1ccccc1)NC(=O)OC(C)(C)C)C(C)C`, the half-inhibitory concentration (IC50) against Gamma-secretase [3] was determined as 2 µM; against Gamma-secretase [4], 5 µM.
The corresponding values for `COC(=O)[C@H](NC(=O)[C@H](CC(C)C)NC(=O)N(Cc1ccccc1)C[C@@H](O)[C@@H](Cc1ccccc1)NC(=O)OC(C)(C)C)C(C)C` are 0.08 µM and 0.8 µM.
For the compound `COC(=O)[C@@H](NC(=O)[C@H](CC(C)C)NC(=O)N(Cc1ccccc1)C[C@@H](O)[C@H](Cc1ccccc1)NC(=O)OC(C)(C)C)C(C)C`, the IC50 against Gamma-secretase [1] came out at 18 µM; at Gamma-secretase [2] it was 0.4 µM; against Gamma-secretase [3] it was 0.01 µM; at Gamma-secretase [4] it was 0.4 µM.
Consider `COC(=O)[C@@H](NC(=O)[C@@H](CC(C)C)NC(=O)N(Cc1ccccc1)C[C@@H](O)[C@H](Cc1ccccc1)NC(=O)OC(C)(C)C)C(C)C`, for which the IC50 is 0.06 µM at Gamma-secretase [3] and 0.8 µM on Gamma-secretase [4].
Turning to `COC(=O)[C@@H](Cc1ccccc1)NC(=O)[C@@H](CC(C)C)NC(=O)N(Cc1ccccc1)C[C@@H](O)[C@@H](Cc1ccccc1)NC(=O)OC(C)(C)C`, the IC50 turned out to be 0.8 µM on Gamma-secretase [3] and 3 µM against Gamma-secretase [4].
The corresponding values for `COC(=O)[C@H](NC(=O)[C@@H](CC(C)C)NC(=O)N(Cc1ccccc1)C[C@@H](O)[C@@H](Cc1ccccc1)NC(=O)[C@@H](CC(C)C)NC(=O)OC(C)(C)C)C(C)C` are 0.9 µM and 2 µM.
In the case of `COC(=O)[C@H](NC(=O)[C@@H](C)NC(=O)N(Cc1ccccc1)C[C@@H](O)[C@@H](Cc1ccccc1)NC(=O)OC(C)(C)C)C(C)C`, the IC50 against Gamma-secretase [3] amounted to 3 µM; at Gamma-secretase [4], 10 µM.
In the case of `CC(C)C[C@H](NC(=O)N(Cc1ccccc1)C[C@@H](O)[C@H](Cc1ccccc1)NC(=O)OC(C)(C)C)C(=O)N[C@H](C(=O)OC(C)(C)C)C(C)C`, the IC50 at Gamma-secretase [1] stood at 6 µM; against Gamma-secretase [2], 0.3 µM.
Consider `COC(=O)[C@@H](C)NC(=O)[C@@H](CC(C)C)NC(=O)N(Cc1ccccc1)C[C@@H](O)[C@@H](Cc1ccccc1)NC(=O)OC(C)(C)C`, for which the IC50 came out at 2 µM at Gamma-secretase [3] and 7 µM on Gamma-secretase [4].
Taken in the same sequence, the figures for `COC(=O)[C@H](NC(=O)[C@@H](CC(C)C)NC(=O)N(Cc1ccccc1)C[C@@H](O)[C@@H](Cc1ccccc1)NC(=O)[C@@H](C)NC(=O)OC(C)(C)C)C(C)C` were 12 µM and 30 µM.
Taken in the same sequence, the figures for `COC(=O)[C@H](NC(=O)[C@@H](CC(C)C)NC(=O)N(Cc1ccccc1)C[C@H](O)[C@@H](Cc1ccccc1)NC(=O)OC(C)(C)C)C(C)C` were 3 µM and 10 µM.

The values are drawn from ChEMBL document CHEMBL1149274, “Stereochemical analysis of (hydroxyethyl)urea peptidomimetic inhibitors of gamma-secretase” (J Med Chem, 2004).
